Test [1] deals with Rattus norvegicus. The test is described as follows: Mean maximum percent lowering of glucose at a single dose of 10 mg/kg, subcutaneously using rat oral glucose tolerance test. The note with it: route subcutaneous. The format is functional. The essentials: (§1)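 Rats given a single 10 mg/kg sc dose, calculated as free base. Blood glucose is compared with controls at each time point by unpaired Student's t-test; a significant lowering at any point (95% confidence) counts as active. Each rat's maximum percent lowering from the matched control mean is averaged to give the mean maximum percent lowering.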

The species named for test [2] is Rattus norvegicus. The test is described as follows: Effective dose to produce a 30% maximum decrease of glucose from control. The format is functional. In short, it runs like this:
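Rats, subcutaneous dosing at 10, 5 and 2.5 mg/kg, calculated as free base. For each rat, the maximum percent lowering of blood glucose from the control group mean at the matched time point is taken. The dose giving a 30% decrease, with its 95% CI, comes from regression of mean maximum percent decrease versus log dose (mg/kg).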

Test [3] deals with Rattus norvegicus. The test is described as follows: Mean maximum percent lowering of glucose was determined at a single dose of 10 mg/kg, subcutaneously using rat oral glucose tolerance test; IA = inactive. The format is functional, organism-based. More on the design: dose 10 mg/kg. In short, it runs like this: as §1

Active and inactive are the calls of the source. The rule behind the calls is not given here.

We go through 38 molecules from ChEMBL document CHEMBL1127064, “A novel series of N-(1-aminoalkylidene)carboximidamides as potential hypoglycemic agents” (1993).

As for `C/N=C(\N=C(\Nc1ccccc1)N1CCCC1)C(C)C`, the Lowering in the test with Rattus norvegicus [1] was 43%.

As for `CCCCCC/C(=N\C(=N\c1ccccc1)N1CCOCC1)N(C)C`, the Lowering in the test with Rattus norvegicus [1] came to 31%.

Regarding `CCC/N=C(\N=C(\Nc1ccccc1)N1CCOCC1)C(C)C`, the Lowering with Rattus norvegicus [1] was found to be 31%.

`CN(C)/C(=N/C(=N/c1ccccc1)N1CCOCC1)c1ccccc1`: the Lowering in the test with Rattus norvegicus [1] was 25%.

`CC(=N/C(C)C)/N=C(/Nc1ccccc1)N1CCOCC1`: the ED30 in the test listed under Rattus norvegicus [2] is 3.9 mg/kg. The molecule further displayed a Lowering in the test with Rattus norvegicus [1] of 42%.

Turning to `CCCCN(C)/C(C)=N/C(=N/c1ccccc1)N1CCOCC1`, in the test listed under Rattus norvegicus [2], the ED30 is 7.6 mg/kg. The molecule also came in with a Lowering in the test with Rattus norvegicus [1] of 33%.

Turning to `CN(C)/C(=N/C(=N/c1ccccc1)N1CCOCC1)C(C)(C)C`, the ED30 in the test filed under Rattus norvegicus [2] is 9.6 mg/kg. Further, the Lowering with Rattus norvegicus [1] is given as 40%.

Regarding `CC(=N)/N=C(/Nc1ccccc1)N1CCOCC1`, the Lowering in the test on Rattus norvegicus [1] is given as 21%.

`C/C(=N\C(=N\c1ccccc1)N1CCOCC1)N(C)c1ccccc1` gave a Lowering in the test on Rattus norvegicus [1] of 20%.

Consider `CC/N=C(C)\N=C(\Nc1ccccc1)N1CCOCC1`, for which the ED30 in the test filed under Rattus norvegicus [2] came out at 4.6 mg/kg. For the same molecule, the Lowering in the test on Rattus norvegicus [1] worked out at 48%.

Take `CC(=N/C(C)(C)C)/N=C(/Nc1ccccc1)N1CCOCC1`: the ED30 in the test filed under Rattus norvegicus [2] was 4.2 mg/kg. In addition, the Lowering in the test with Rattus norvegicus [1] came out at 45%.

`CC(C)C(=N)/N=C(/Nc1ccccc1)N1CCOCC1` returned a Lowering in the test with Rattus norvegicus [1] of 34%.

`C/C(=N\C(=N\c1ccccc1)N1CCOCC1)N(Cc1ccccc1)c1ccccc1` gave a Lowering in the test on Rattus norvegicus [1] of 17%.

In the test filed under Rattus norvegicus [2], `C/C(=N\C(=N\c1ccccc1)N1CCOCC1)N(C)C` registered an ED30 of 6.7 mg/kg. Also, in the test with Rattus norvegicus [1], the Lowering turned out to be 38%.

For the molecule `CC(=N/CCO)/N=C(/Nc1ccccc1)N1CCOCC1`, in the test with Rattus norvegicus [1], the Lowering amounted to 15%.

`C/N=C(\N=C(\Nc1ccc(F)cc1)N1CCOCC1)C(C)C`: the Lowering in the test on Rattus norvegicus [1] is reported as 42%.

For the molecule `CCOC(=O)C/N=C(C)\N=C(\Nc1ccccc1)N1CCOCC1`, the IA result in the test with Rattus norvegicus [3] was “inactive”.

With `C/N=C(\N=C(\Nc1ccccc1)N1CCOCC1)C(C)C`, the ED30 in the test listed under Rattus norvegicus [2] amounted to 1.5 mg/kg. Also, in the test on Rattus norvegicus [1], the Lowering stood at 52%.

Molecule `CC(C)/N=C(\N=C(\Nc1ccccc1)N1CCOCC1)C(C)C` displayed a Lowering in the test with Rattus norvegicus [1] of 23%.

With `CC(=O)N/C(C)=N/C(=N/c1ccccc1)N1CCOCC1`, the Lowering in the test on Rattus norvegicus [1] is 22%.

As to `CN/C(=N/C(=N/c1ccccc1OC)N1CCOCC1)C(C)C`, the Lowering in the test on Rattus norvegicus [1] was 21%.

`CC/N=C(\N=C(\Nc1ccccc1)N1CCOCC1)C(C)C` came in with a Lowering in the test with Rattus norvegicus [1] of 26%.

In turn, `CN(C)/C=N/C(=N/c1ccccc1)N1CCOCC1` came in with a Lowering in the test on Rattus norvegicus [1] of 22%.

As to `CN1CCC/C1=N\C(=N\c1ccccc1)N1CCOCC1` [LINOGLIRIDE], in the test listed under Rattus norvegicus [2], the ED30 is 6.1 mg/kg. This molecule also displayed a Lowering in the test on Rattus norvegicus [1] of 34%.

Molecule `C/C(=N\C(=N\c1ccccc1)N1CCOCC1)N1CCOCC1` yielded a Lowering with Rattus norvegicus [1] of 24%.

For the molecule `C/N=C(C)\N=C(\Nc1ccccc1)N1CCOCC1`, the ED30 in the test filed under Rattus norvegicus [2] was 2.6 mg/kg. Besides, the Lowering in the test with Rattus norvegicus [1] was found to be 45%.

As for `C/C(=N\C(=N\c1ccccc1)N1CCOCC1)N1CCCCC1`, in the test listed under Rattus norvegicus [2], the ED30 worked out at 5.3 mg/kg. Besides, the Lowering in the test on Rattus norvegicus [1] is given as 46%.

In the test listed under Rattus norvegicus [2], `CCC/N=C(C)\N=C(\Nc1ccccc1)N1CCOCC1` returned an ED30 of 0.97 mg/kg. In the test with Rattus norvegicus [1], the Lowering was 56%.

Consider `CCC(=N/C)/N=C(/Nc1ccccc1)N1CCOCC1`, for which, in the test with Rattus norvegicus [1], the Lowering came to 42%.

For the molecule `C/C(=N\C(=N\c1ccccc1)N1CCOCC1)N1CCN(C)CC1`, the IA entry with Rattus norvegicus [3] is “inactive”.

For the molecule `CC/C(=N\C(=N\c1ccccc1)N1CCOCC1)N(C)C`, the ED30 in the test listed under Rattus norvegicus [2] is 5.3 mg/kg. The same molecule showed a Lowering in the test on Rattus norvegicus [1] of 43%.

`CN(C)/C(Cc1ccccc1)=N/C(=N/c1ccccc1)N1CCOCC1` returned a Lowering in the test with Rattus norvegicus [1] of 27%.

As for `CC(=N/c1ccccc1)/N=C(/Nc1ccccc1)N1CCOCC1`, the Lowering with Rattus norvegicus [1] amounted to 26%.

For `CC(=N/S(C)(=O)=O)/N=C(/Nc1ccccc1)N1CCOCC1`, in the test with Rattus norvegicus [3], the IA entry was “inactive”.

`CN(C)/C(=N/C(=N/c1ccccc1)N1CCOCC1)C1CCCCC1`: in the test on Rattus norvegicus [1], the Lowering turned out to be 27%.

Take `CC(=N/Cc1ccccc1)/N=C(/Nc1ccccc1)N1CCOCC1`: the ED30 in the test listed under Rattus norvegicus [2] was 4.3 mg/kg. In the test with Rattus norvegicus [1], the Lowering amounted to 50%.

In the case of `CN(C)/C(CC(C)(C)C)=N/C(=N/c1ccccc1)N1CCOCC1`, the ED30 in the test filed under Rattus norvegicus [2] was 5.9 mg/kg. In the test with Rattus norvegicus [1], this molecule showed a Lowering of 37%.

In turn, `CC(C)/C(=N\C(=N\c1ccccc1)N1CCOCC1)N(C)C` registered an ED30 in the test listed under Rattus norvegicus [2] of 4.3 mg/kg. Further, the Lowering with Rattus norvegicus [1] amounted to 43%.
